INS promoter inh: inhibitors of insulin promoter-driven GFP, primary screen, imaging, TRM-6 cells (human fetal islet line), eGFP reporter, cell count; reporter expression induced with tamoxifen; inhibition, % at 2 µM; 130,000 tested, 0.9% active; AID 1273, 2008;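 active = inhibition above the mean plus 3 SD, with well images judged a real hit on visual review, cut at about 60% in these data, passing the limit was not always enough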
NPY2 pot ag: NPY-Y2 potentiators or agonists, primary screen, cell-based. 220,000 tested, 0.45% active. Neuropeptide Y receptor type 2 (Homo sapiens), P49146. activation, % at 3.6 µM. cells expressing NPY-Y2, potentiator/agonist read-out; in the data active = activation above about 27%;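 also: cells stimulated with NPY near EC25 plus isoproterenol at EC100; 0% = vehicle plus submaximal agonist and 100% = vehicle plus saturating agonist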
NPY Y1 blocker: NPY-Y1 receptor antagonists, primary screen, cell-based; Neuropeptide Y receptor type 1 (Homo sapiens), P25929; HEK293-CNG Y1 cells, membrane potential fluorescence; NPY at EC95, then isoproterenol; inhibition, % at 3.6 µM; 200,000 tested, 1% active;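 active = inhibition above the campaign mean inhibition of all tested compounds plus 3 SD, cut at about 20% in these data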;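 also: 0% = DMSO wells given NPY plus isoproterenol and 100% = isoproterenol alone without NPY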
Target sequence (P25929 whole entry, looked up): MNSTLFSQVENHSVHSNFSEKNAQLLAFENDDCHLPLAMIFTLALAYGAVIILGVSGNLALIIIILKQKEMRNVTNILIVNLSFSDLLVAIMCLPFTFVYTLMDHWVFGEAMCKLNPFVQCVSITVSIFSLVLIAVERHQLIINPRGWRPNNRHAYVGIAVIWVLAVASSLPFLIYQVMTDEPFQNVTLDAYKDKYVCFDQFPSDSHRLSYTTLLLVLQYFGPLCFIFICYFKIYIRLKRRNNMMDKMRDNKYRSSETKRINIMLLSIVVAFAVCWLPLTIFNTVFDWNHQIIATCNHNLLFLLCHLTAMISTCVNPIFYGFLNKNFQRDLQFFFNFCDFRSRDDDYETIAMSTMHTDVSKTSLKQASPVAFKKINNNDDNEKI
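material = HEK293 cells with Y1 receptor plus CNG channel | also added = NPY 25 nM then isoproterenol 1 µM plus Ro 20-1724 25 µM | schedule = dye 3 h, compound 60 min room temperature, stimulation 45 min | measured by = membrane potential fluorescence | benchmarks = high control isoproterenol alone, low control NPY with isoproterenol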
Ins promoter up: insulin promoter activators in MIN6 cells, imaging, high-content screening, mouse beta cells. MIN6 insulin promoter-GFP reporter; active compounds read high. 190,000 tested, 0.3% active. z-score at 5 µM;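 active = z-score above 3 at 5 µM with at least 500 cells counted in the well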
NPY Y2 blocker: NPY-Y2 receptor antagonists, primary screen, cell-based; Neuropeptide Y receptor type 2 (Homo sapiens), P49146; inhibition, % at 2.7 µM; 140,000 tested, 0.99% active; NPY-Y2 expressing cells, antagonist mode; in the data active = inhibition above about 17%;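 also: 0% = vehicle with agonist challenge and 100% = reference antagonist with challenge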
NPY1 pot ag: NPY-Y1 receptor potentiators or agonists, primary screen, cell-based; 220,000 tested, 0.37% active; activation, % at 3.6 µM; NPY-Y1 expressing cells, potentiator/agonist activation; in the data active = activation above about 33%, passing the limit was not always enough;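 also: cells stimulated with NPY at EC10 then isoproterenol at EC100; 0% = low agonist plus stimulus and 100% = saturating agonist plus stimulus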
NPY-Y1 antag ct: NPY-Y1 receptor antagonists, selectivity check, counter-screen for NPY-Y2 antagonist project, cell-based. shares compounds with NPY Y2 blocker. cell-based NPY-Y1 antagonism counterscreen. inhibition, % at 3.6 µM. 710 tested, 19% active; in the data active = inhibition above about 20%;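 also: cells challenged with NPY then isoproterenol with cAMP sensed through a CNG channel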
NPY2 antag conf: NPY-Y2 receptor antagonists, retest of hits, confirmation, HEK293-CNG cells, membrane potential fluorescence, triplicate. HEK293 NPY-Y2 CNG channel. 710 tested, 32% active. inhibition, % at 2.8 µM. shares compounds with NPY Y2 blocker. AID 1257, 2008;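 active = mean inhibition of triplicate wells above the hit cutoff set in the primary screen, cut at about 17% in these data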;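 also: 0% = DMSO with NPY challenge and 100% = BIIE0246 high control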
Active calls of the source: *. Sampled rows, rich in hits. Any-hit rate of the full collection: about 2.5%.

CCC(C)N(C(=O)Cn1nnc2ccccc21)C(C(=O)Nc1ccc(F)cc1)c1cccc(OC)c1 (configuration not stated) was read as INS promoter inh -26.1, NPY2 pot ag -63.5, NPY Y1 blocker 16.1, NPY Y2 blocker 18.4*, NPY1 pot ag -36.6, NPY-Y1 antag ct 10.6 and NPY2 antag conf 11.3.
`O=C(Cc1ccccc1)N/N=C/c1cccc([N+](=O)[O-])c1` gave NPY2 pot ag -11.1, NPY Y1 blocker -0.2, Ins promoter up -0.01 and NPY1 pot ag -6.8.
`Cc1ccc(NC(=O)c2oc3ccc(S(=O)(=O)N4CCC5(CC4)OCCO5)cc3c2C)cc1C` gave INS promoter inh inconclusive, NPY2 pot ag 2.1, NPY Y1 blocker -1.1, Ins promoter up -1.49, NPY Y2 blocker 6.6 and NPY1 pot ag -20.5.
For CCC(CC)C(=O)Nc1ccccc1NC(C)=O the results were INS promoter inh 20.0, NPY2 pot ag -12.1, NPY Y1 blocker -3.0, Ins promoter up 1.36, NPY Y2 blocker 0.2 and NPY1 pot ag -6.2.
CCCCc1nnc(NC(=O)C(C)Sc2nc(C)cc(=O)[nH]2)s1 (configuration not stated) was read as INS promoter inh -34.2, NPY2 pot ag -4.9, NPY Y1 blocker 1.1, Ins promoter up 0.2, NPY Y2 blocker 20.4*, NPY1 pot ag -12.1, NPY-Y1 antag ct -1.1 and NPY2 antag conf 0.8.
For CCc1ccccc1NC(=O)C1c2ccccc2Oc2ccccc21 the results were INS promoter inh 25.0, NPY2 pot ag 9.2, NPY Y1 blocker -2.8, Ins promoter up 0.24, NPY Y2 blocker 7.3 and NPY1 pot ag -7.3.
Screening CCCCCCCCCS(=O)(=O)N/N=C/c1cccc([N+](=O)[O-])c1 returned INS promoter inh -3.6, NPY2 pot ag -12.6, NPY Y1 blocker 8.0, Ins promoter up 2.29, NPY Y2 blocker 23.9*, NPY1 pot ag -23.6, NPY-Y1 antag ct 16.6 and NPY2 antag conf 21.5*.
For CNc1sc(C(=O)c2ccccc2F)c(N)c1-c1nc2ccccc2s1 the results were INS promoter inh -30.8, NPY2 pot ag 9.9, NPY Y1 blocker -6.3, NPY Y2 blocker -6.6 and NPY1 pot ag 12.3.
Cc1ccc(N=C(NOC(=O)c2ccccc2)c2nonc2N)c(C)c1 was read as INS promoter inh -9.3, NPY2 pot ag -22.8, NPY Y1 blocker 8.9, Ins promoter up -0.19, NPY Y2 blocker 24.6*, NPY1 pot ag -1.8, NPY-Y1 antag ct 6.7 and NPY2 antag conf 3.5.
Screening O=C(Nc1cccc(F)c1)c1ccc(CSc2ccccc2)o1 returned INS promoter inh -20.0, NPY2 pot ag -19.1, NPY Y1 blocker 2.9, Ins promoter up 0.98, NPY Y2 blocker 10.1 and NPY1 pot ag -29.0.
CC1c2ccccc2SC(CCCN(C)C)c2ccccc21 (configuration not stated) was read as INS promoter inh -50.0, NPY2 pot ag -10.2, NPY Y1 blocker 19.6, Ins promoter up 0.1, NPY Y2 blocker 6.4 and NPY1 pot ag -38.8.
Screening O=C(CN1CCN(c2ccccc2)CC1)Nc1ccccc1Cl returned INS promoter inh -10.5, NPY2 pot ag -8.1, NPY Y1 blocker 2.7, Ins promoter up 0.38 and NPY1 pot ag -26.9.
`O=C(/C=C/c1ccc2c(c1)OCO2)NCCSCc1cccc(Cl)c1` gave INS promoter inh 45.8, NPY2 pot ag -34.9, NPY Y1 blocker 11.6, Ins promoter up 0.11, NPY Y2 blocker 17.7*, NPY1 pot ag -36.5, NPY-Y1 antag ct 6.6 and NPY2 antag conf 4.9.
For O=C(Nc1ccccc1Cl)C1C2CCC3C(CCC21)C3(Cl)Cl (configuration not stated) the results were INS promoter inh 0.0, NPY2 pot ag 2.5, NPY Y1 blocker 19.7, Ins promoter up 0.23, NPY Y2 blocker 18.1*, NPY1 pot ag -32.7, NPY-Y1 antag ct 12.4 and NPY2 antag conf 9.6.
For CCc1nc2cc3sc(CC)nc3cc2s1 the results were NPY2 pot ag 3.5, NPY Y1 blocker 1.8, Ins promoter up 0.35 and NPY1 pot ag 4.2.
COc1ccc(NC(=O)COC(=O)c2c3c(nc4ccccc24)CCCC3)cc1 was read as INS promoter inh 53.5, NPY2 pot ag -20.6, NPY Y1 blocker 13.3, Ins promoter up 0.36, NPY Y2 blocker 21.4*, NPY1 pot ag -29.8, NPY-Y1 antag ct 8.7 and NPY2 antag conf 5.9.
`Cc1ccc(S(=O)(=O)N(C)CC(=O)Nc2cccc(C)n2)cc1` gave INS promoter inh 78.7*, NPY2 pot ag -8.5, NPY Y1 blocker 0.5, Ins promoter up -0.2, NPY Y2 blocker 0.1 and NPY1 pot ag -13.7.
`CCOC(=O)c1[nH]c(C)c(C(=O)c2cc(F)ccc2F)c1C` gave INS promoter inh 70.3*, NPY2 pot ag -8.5, NPY Y1 blocker -8.2, Ins promoter up -1.82, NPY Y2 blocker 4.9 and NPY1 pot ag -0.6.
Screening CC/C(=C\C1CCCCC1)C(NP(=O)(c1ccccc1)c1ccccc1)c1ccccc1 (configuration not stated) returned INS promoter inh -30.0, NPY2 pot ag 0.4, NPY Y1 blocker 18.2, Ins promoter up -0.08, NPY Y2 blocker 23.0*, NPY1 pot ag -20.3, NPY-Y1 antag ct 38.2* and NPY2 antag conf 34.4*.
For N#CC(C#N)=C1C=CC=CN1/C(=C\c1ccco1)C(=O)c1ccc(Cl)cc1 the results were NPY2 pot ag -7.9, NPY Y1 blocker -1.5, Ins promoter up -0.48, NPY Y2 blocker 17.8*, NPY1 pot ag -1.1, NPY-Y1 antag ct 15.5 and NPY2 antag conf 82.9*.
`CN(C)C(=O)c1cc2cc(Br)ccc2s1` gave NPY2 pot ag -3.3, NPY Y1 blocker 7.0, Ins promoter up -0.24 and NPY1 pot ag -11.0.
COc1ccc(-c2cc(=O)oc3cc(OCC(=O)c4cccc([N+](=O)[O-])c4)ccc23)cc1 was read as INS promoter inh 10.8, NPY2 pot ag 3.2, NPY Y1 blocker 3.0, Ins promoter up -0.04, NPY Y2 blocker 0.8 and NPY1 pot ag -1.4.
O=C(c1ccccc1)N(NC(=O)C(O)(c1ccccc1)c1ccccc1)c1cccc(F)c1 was read as NPY2 pot ag -3.9, NPY Y1 blocker 53.4*, Ins promoter up 0.19, NPY Y2 blocker 31.1* and NPY1 pot ag -44.2.
`CCOC(=O)c1ccc(NC(=O)CCC(CC)C(=O)O)cc1` (configuration not stated) gave NPY2 pot ag 15.0, NPY Y1 blocker 0.3, NPY Y2 blocker 1.5 and NPY1 pot ag 3.0.
For Cc1cc(NC(=O)NN2CCOCC2)nn1-c1c(Cl)cc(Cl)cc1Cl the results were NPY2 pot ag 1.6 and NPY1 pot ag 14.9.
COc1ccc(CCNC(=O)COc2ccc(C)nc2[N+](=O)[O-])cc1OC was read as INS promoter inh -71.4, NPY2 pot ag -3.6, NPY Y1 blocker 3.1, Ins promoter up 0.56 and NPY1 pot ag 6.1.
Cn1cccc1CC(=O)NNC(=O)Nc1ccc(F)cc1 was read as INS promoter inh -150.0, NPY2 pot ag 1.3, NPY Y1 blocker -3.0, Ins promoter up -0.27, NPY Y2 blocker 11.9 and NPY1 pot ag -5.8.
